Data taken from ChEMBL document CHEMBL1157789, “Design, synthesis and SAR of phenylamino-substituted 5,11-dihydro-dibenzo[a,d]cyclohepten-10-ones and 11H-dibenzo[b,f]oxepin-10-ones as p38 MAP kinase inhibitors” (Bioorg Med Chem Lett, 2010).
Calls of active or inactive are those of the source. No cut-off for these calls is given here.

Assays:
[1] = Inhibition of p38 assessed as rate of ATF-2 phosphorylation by immunosorbent non-radioactive enzyme assay
How it was run: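 p38α MAP kinase ELISA-type (immunosorbent, non-radioactive) assay. Enzyme was incubated with ATP at 100 µM, ATF-2 as substrate, and test compound at 10^-5 to 10^-8 M. Activity was read as the rate of ATF-2 phosphorylation. SB203580 served as the reference inhibitor.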

[2] = target: RAC-alpha serine/threonine-protein kinase (Homo sapiens) (UniProt P31749); test: Inhibition of AKT1 at 10 uM
[3] = target: T1, NUAK family SNF1-like kinase 1 (Homo sapiens) (UniProt O60285); test: Inhibition of ARK5 at 10 uM
T1 sequence (whole entry): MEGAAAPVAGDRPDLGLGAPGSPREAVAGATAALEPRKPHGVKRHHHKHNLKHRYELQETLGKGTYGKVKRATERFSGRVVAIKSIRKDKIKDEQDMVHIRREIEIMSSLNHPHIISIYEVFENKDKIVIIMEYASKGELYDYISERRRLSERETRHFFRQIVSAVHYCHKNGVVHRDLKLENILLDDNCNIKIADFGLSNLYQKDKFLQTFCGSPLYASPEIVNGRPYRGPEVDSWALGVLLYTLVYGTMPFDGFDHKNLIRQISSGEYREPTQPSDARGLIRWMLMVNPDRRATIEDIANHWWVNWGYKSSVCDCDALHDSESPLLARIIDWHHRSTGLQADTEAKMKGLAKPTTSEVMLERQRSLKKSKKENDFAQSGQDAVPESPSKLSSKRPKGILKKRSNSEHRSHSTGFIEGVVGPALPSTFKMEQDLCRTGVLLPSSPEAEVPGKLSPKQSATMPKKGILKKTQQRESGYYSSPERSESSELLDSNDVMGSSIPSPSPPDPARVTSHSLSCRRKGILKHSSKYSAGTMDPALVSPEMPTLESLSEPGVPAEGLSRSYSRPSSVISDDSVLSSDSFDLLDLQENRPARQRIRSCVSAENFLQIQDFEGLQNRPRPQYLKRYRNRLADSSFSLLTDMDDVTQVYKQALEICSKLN

[4] = target: Aurora kinase B (Homo sapiens) (UniProt Q96GD4); test: Inhibition of Aurora B at 10 uM
[5] = target: Tyrosine-protein kinase receptor UFO (Homo sapiens) (UniProt P30530); test: Inhibition of AXL at 10 uM
[6] = tested on: Serine/threonine-protein kinase B-raf (Homo sapiens), P15056 [V600E]; test: Inhibition of B-Raf V600E mutant at 10 uM
[7] = target: Casein kinase II subunit alpha (Homo sapiens) (UniProt P68400); test: Inhibition of CK2alpha1 at 10 uM
[8] = target: Focal adhesion kinase 1 (Homo sapiens) (UniProt Q05397); test: Inhibition of FAK at 10 uM
[9] = target: Insulin-like growth factor 1 receptor (Homo sapiens) (UniProt P08069); test: Inhibition of IGF1R at 10 uM
[10] = target: Insulin receptor (Homo sapiens) (UniProt P06213); test: Inhibition of INSR at 10 uM
[11] = target: Hepatocyte growth factor receptor (Homo sapiens) (UniProt P08581); test: Inhibition of MET at 10 uM
[12] = target: Serine/threonine-protein kinase PLK1 (Homo sapiens) (UniProt P53350); test: Inhibition of PLK1 at 10 uM
[13] = target: Serine/threonine-protein kinase N1 (Homo sapiens) (UniProt Q16512); test: Inhibition of PRK1 at 10 uM
[14] = target: T2, Serine/threonine-protein kinase PLK4 (Homo sapiens) (UniProt O00444); test: Inhibition of SAK at 10 uM
T2 sequence (whole entry): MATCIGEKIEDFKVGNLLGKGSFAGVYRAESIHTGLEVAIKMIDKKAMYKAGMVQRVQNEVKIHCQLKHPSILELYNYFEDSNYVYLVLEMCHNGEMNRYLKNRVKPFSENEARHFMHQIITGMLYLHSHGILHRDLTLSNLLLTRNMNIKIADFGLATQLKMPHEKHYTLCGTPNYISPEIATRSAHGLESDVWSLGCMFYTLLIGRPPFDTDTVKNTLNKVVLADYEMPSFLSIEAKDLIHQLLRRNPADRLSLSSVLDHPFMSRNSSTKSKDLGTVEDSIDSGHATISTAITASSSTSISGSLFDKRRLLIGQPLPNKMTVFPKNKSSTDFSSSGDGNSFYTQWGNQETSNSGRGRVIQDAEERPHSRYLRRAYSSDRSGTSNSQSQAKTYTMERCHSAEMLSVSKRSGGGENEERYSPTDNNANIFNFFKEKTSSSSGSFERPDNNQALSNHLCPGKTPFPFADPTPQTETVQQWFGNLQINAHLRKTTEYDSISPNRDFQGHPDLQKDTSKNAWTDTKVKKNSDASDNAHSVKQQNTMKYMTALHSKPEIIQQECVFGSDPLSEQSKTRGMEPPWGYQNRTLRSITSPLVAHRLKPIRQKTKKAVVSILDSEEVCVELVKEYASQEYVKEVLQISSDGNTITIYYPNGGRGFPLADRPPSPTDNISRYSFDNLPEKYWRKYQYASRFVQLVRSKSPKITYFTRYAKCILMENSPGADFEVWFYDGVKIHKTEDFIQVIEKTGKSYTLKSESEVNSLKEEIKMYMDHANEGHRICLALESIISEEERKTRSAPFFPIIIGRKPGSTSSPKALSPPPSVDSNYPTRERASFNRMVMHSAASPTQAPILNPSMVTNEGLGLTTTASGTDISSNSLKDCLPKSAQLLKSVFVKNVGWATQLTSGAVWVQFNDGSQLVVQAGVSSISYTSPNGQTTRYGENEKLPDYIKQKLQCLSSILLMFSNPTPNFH

[15] = target: Proto-oncogene tyrosine-protein kinase Src (Homo sapiens) (UniProt P12931); test: Inhibition of SRC at 10 uM
[16] = target: BDNF/NT-3 growth factors receptor (Homo sapiens) (UniProt Q16620); test: Inhibition of TRKB at 10 uM
[17] = target: Vascular endothelial growth factor receptor 2 (Homo sapiens) (UniProt P35968); test: Inhibition of VGFR2 at 10 uM

Chain of Tyrosine-protein kinase receptor UFO (Homo sapiens) (P30530 whole entry): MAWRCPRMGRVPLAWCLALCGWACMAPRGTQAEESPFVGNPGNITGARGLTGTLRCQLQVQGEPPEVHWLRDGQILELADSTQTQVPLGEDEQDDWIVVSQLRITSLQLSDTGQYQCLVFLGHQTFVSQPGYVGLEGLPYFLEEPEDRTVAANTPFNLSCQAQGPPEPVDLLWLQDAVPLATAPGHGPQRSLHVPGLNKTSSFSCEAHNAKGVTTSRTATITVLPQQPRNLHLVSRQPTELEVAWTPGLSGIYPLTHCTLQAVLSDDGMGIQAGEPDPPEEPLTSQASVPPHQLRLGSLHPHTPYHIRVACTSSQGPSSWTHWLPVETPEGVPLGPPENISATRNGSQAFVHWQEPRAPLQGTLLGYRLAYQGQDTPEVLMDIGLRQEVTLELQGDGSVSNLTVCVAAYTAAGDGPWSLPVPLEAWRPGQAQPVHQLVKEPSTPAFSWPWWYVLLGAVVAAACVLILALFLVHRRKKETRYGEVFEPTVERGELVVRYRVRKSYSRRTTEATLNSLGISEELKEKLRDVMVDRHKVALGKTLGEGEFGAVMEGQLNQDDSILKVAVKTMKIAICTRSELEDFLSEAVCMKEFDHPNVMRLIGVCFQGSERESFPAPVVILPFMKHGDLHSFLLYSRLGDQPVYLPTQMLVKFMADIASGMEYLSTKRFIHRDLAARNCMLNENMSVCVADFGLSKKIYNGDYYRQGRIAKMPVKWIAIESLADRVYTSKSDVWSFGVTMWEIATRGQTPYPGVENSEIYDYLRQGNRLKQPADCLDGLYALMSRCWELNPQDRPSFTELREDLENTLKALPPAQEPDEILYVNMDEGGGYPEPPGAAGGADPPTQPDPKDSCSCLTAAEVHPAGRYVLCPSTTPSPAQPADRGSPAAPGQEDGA
Chain of Serine/threonine-protein kinase B-raf (Homo sapiens), P15056 [V600E] (P15056 whole entry V600E): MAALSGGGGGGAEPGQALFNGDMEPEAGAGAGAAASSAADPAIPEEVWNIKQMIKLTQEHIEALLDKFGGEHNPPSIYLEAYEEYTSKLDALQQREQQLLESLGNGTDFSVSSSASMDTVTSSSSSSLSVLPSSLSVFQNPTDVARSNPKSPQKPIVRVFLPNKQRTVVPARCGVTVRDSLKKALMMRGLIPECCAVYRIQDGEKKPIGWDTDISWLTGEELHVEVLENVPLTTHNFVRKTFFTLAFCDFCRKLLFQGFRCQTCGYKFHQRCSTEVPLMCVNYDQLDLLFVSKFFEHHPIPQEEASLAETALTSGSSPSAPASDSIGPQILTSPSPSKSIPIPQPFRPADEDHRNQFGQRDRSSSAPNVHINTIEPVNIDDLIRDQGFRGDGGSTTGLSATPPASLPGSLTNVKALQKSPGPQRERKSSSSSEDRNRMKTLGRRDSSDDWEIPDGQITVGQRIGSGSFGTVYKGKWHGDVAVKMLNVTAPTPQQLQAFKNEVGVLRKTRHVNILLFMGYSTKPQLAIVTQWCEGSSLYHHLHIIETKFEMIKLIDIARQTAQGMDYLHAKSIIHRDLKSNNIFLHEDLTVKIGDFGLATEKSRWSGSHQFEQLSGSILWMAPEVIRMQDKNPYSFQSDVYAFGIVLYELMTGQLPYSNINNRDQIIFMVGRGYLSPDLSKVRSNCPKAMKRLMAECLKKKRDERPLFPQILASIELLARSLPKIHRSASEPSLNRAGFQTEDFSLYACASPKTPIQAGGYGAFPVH
Chain of Insulin-like growth factor 1 receptor (Homo sapiens) (P08069 31-736 limits assumed): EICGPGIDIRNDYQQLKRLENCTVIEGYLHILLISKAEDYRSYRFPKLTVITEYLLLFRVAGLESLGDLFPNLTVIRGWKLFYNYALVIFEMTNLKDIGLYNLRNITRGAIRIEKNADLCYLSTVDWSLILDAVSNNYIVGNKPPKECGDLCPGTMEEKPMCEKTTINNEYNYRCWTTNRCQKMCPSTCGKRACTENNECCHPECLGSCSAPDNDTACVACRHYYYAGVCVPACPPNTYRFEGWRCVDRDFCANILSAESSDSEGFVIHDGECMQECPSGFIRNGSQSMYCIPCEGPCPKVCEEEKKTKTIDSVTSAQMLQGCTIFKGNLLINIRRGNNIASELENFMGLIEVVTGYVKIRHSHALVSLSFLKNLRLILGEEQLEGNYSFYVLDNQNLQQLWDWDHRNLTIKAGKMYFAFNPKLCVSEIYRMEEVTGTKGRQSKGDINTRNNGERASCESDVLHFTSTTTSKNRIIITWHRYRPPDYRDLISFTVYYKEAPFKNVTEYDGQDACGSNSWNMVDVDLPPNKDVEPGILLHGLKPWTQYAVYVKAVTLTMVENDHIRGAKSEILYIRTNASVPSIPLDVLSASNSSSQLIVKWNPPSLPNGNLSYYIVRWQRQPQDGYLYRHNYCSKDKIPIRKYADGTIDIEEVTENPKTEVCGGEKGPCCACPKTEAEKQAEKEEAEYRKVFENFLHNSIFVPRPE
Chain of Insulin-like growth factor 1 receptor (Homo sapiens) (P08069 741-1367 limits assumed): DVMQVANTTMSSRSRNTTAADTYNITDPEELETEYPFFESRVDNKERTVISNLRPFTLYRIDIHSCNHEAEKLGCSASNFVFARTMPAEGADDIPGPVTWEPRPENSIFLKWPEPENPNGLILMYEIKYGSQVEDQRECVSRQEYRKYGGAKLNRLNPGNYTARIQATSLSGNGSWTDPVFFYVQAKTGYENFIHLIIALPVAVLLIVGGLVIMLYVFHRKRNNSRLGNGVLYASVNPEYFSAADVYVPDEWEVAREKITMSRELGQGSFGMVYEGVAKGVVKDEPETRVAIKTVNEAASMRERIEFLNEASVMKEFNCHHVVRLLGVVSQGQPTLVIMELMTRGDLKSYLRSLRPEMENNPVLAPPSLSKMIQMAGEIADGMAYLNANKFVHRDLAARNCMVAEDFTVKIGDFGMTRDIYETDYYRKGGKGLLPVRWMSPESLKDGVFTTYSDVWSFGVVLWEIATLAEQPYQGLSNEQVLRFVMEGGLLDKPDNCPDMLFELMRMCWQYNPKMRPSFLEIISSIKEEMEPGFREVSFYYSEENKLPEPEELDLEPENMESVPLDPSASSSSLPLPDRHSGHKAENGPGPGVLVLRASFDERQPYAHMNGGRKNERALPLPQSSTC
Chain of Serine/threonine-protein kinase PLK1 (Homo sapiens) (P53350 whole entry): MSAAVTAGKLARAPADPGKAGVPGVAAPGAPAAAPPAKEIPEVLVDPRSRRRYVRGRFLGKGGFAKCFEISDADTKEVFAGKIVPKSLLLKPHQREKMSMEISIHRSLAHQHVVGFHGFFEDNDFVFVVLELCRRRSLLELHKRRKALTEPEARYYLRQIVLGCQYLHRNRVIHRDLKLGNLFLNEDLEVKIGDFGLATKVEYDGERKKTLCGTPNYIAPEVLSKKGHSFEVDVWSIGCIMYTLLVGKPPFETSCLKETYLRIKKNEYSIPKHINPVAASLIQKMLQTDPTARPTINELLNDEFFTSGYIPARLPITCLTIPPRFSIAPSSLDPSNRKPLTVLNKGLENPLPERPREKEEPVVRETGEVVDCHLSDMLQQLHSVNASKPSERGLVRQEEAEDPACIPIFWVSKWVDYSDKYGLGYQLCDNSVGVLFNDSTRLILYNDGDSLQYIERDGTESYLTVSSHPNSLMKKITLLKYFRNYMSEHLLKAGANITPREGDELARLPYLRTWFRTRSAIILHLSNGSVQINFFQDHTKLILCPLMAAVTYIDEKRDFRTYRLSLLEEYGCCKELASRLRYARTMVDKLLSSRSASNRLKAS
Chain of Focal adhesion kinase 1 (Homo sapiens) (Q05397 2-1052 limits assumed): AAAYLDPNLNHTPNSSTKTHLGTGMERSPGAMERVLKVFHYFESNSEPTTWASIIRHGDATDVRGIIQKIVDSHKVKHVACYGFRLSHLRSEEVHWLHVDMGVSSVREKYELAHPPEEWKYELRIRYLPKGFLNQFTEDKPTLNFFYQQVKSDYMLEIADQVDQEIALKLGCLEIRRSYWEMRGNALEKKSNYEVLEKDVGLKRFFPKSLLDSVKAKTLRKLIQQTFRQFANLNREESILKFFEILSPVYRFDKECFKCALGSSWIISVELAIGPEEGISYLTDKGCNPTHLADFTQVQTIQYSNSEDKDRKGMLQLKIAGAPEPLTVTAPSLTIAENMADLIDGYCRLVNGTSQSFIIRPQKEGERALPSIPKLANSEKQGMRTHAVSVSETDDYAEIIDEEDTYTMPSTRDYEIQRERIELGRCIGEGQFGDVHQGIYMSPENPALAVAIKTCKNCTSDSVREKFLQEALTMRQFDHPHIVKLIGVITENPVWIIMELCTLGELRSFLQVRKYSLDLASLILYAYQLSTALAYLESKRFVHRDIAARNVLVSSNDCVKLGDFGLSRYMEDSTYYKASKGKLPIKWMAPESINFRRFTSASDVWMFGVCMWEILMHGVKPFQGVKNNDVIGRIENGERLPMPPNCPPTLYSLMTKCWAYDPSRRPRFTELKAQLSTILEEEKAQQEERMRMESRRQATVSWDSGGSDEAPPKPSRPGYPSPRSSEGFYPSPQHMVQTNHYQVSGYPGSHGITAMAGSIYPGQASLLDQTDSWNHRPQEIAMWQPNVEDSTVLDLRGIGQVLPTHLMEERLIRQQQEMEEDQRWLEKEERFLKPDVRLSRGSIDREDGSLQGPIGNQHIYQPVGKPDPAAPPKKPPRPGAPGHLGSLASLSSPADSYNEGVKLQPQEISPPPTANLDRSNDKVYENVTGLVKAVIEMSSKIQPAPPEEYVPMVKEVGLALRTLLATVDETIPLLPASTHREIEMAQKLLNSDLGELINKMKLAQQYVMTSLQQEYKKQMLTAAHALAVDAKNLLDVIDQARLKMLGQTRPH
Chain of Aurora kinase B (Homo sapiens) (Q96GD4 whole entry): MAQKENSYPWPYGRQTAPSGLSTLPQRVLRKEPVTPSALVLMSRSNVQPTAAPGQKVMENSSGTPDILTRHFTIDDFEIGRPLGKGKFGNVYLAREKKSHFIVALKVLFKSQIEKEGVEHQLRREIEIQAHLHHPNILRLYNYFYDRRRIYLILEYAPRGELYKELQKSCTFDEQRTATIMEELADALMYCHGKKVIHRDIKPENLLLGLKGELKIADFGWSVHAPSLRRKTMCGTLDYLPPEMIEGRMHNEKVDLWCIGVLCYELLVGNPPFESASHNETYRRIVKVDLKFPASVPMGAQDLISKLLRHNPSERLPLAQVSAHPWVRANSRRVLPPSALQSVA

Row | Compound | IC50 [1] [nM] | inhibition [2] | inhibition [3] | inhibition [4] | inhibition [5] | inhibition [6] | inhibition [7] | inhibition [8] | inhibition [9] | inhibition [10] | inhibition [11] | inhibition [12] | inhibition [13] | inhibition [14] | inhibition [15] | inhibition [16] | inhibition [17]
1 | O=C1Cc2ccccc2Oc2cc(Nc3ccccc3)ccc21 | 2920 | – | – | – | – | – | – | – | – | – | – | – | – | – | – | – | –
2 | Nc1ccccc1Nc1ccc2c(c1)C(=O)Cc1ccccc1C2 | 4010 | inactive | inactive | inactive | inactive | inactive | inactive | inactive | inactive | inactive | inactive | inactive | inactive | inactive | inactive | inactive | inactive
3 | O=C1Cc2ccc(Nc3ccccc3)cc2Cc2ccccc21 | 3210 | inactive | inactive | inactive | inactive | inactive | inactive | inactive | inactive | inactive | inactive | inactive | inactive | inactive | inactive | inactive | inactive
4 | Nc1cc(F)ccc1Nc1ccc2c(c1)Cc1ccccc1C(=O)C2 | 3820 | inactive | inactive | inactive | inactive | inactive | inactive | inactive | inactive | inactive | inactive | inactive | inactive | inactive | inactive | inactive | inactive
5 | Nc1cc(F)ccc1Nc1ccc2c(c1)Oc1ccccc1NC2=O | 2920 | inactive | inactive | inactive | inactive | inactive | inactive | inactive | inactive | inactive | inactive | inactive | inactive | inactive | inactive | inactive | inactive
6 | Nc1ccccc1Nc1ccc2c(c1)Cc1ccccc1C(=O)C2 | 1930 | inactive | inactive | inactive | inactive | inactive | inactive | inactive | inactive | inactive | inactive | inactive | inactive | inactive | inactive | inactive | inactive

Now those with a lower IC50 [1], led by results:

Row | IC50 [1] [nM] | inhibition [2] | inhibition [3] | inhibition [4] | inhibition [5] | inhibition [6] | inhibition [7] | inhibition [8] | inhibition [9] | inhibition [10] | inhibition [11] | inhibition [12] | inhibition [13] | inhibition [14] | inhibition [15] | inhibition [16] | inhibition [17] | Compound
7 | 1750 | inactive | inactive | inactive | inactive | inactive | inactive | inactive | inactive | inactive | inactive | inactive | inactive | inactive | inactive | inactive | inactive | O=C1Cc2ccccc2Cc2cc(Nc3ccccc3)ccc21
8 | 1720 | inactive | inactive | inactive | inactive | inactive | inactive | inactive | inactive | inactive | inactive | inactive | inactive | inactive | inactive | inactive | inactive | Nc1cc(F)ccc1Nc1ccc2c(c1)Cc1ccccc1CC2=O
9 | 1630 | – | – | – | – | – | – | – | – | – | – | – | – | – | – | – | – | Nc1cc(F)ccc1Nc1ccc2c(c1)Oc1ccccc1CC2=O
10 | 1510 | inactive | inactive | inactive | inactive | inactive | inactive | inactive | inactive | inactive | inactive | inactive | inactive | inactive | inactive | inactive | inactive | O=C1Cc2ccccc2Cc2cc(Nc3ccc(F)cc3F)ccc21
11 | 1200 | – | – | – | – | – | – | – | – | – | – | – | – | – | – | – | – | Nc1ccccc1Nc1ccc2c(c1)Oc1ccccc1CC2=O
12 | 980 | inactive | inactive | inactive | inactive | inactive | inactive | inactive | inactive | inactive | inactive | inactive | inactive | inactive | inactive | inactive | inactive | Nc1cc(F)ccc1Nc1ccc2c(c1)CC(=O)c1ccccc1C2
13 | 50 | – | – | – | – | – | – | – | – | – | – | – | – | – | – | – | – | Nc1ccccc1Nc1ccc2c(c1)CCc1ccccc1C2=O
